Test results from ChEMBL document CHEMBL1137873, “Synthesis of benzimidazole based analogues of sphingosine-1-phosphate: discovery of potent, subtype-selective S1P4 receptor agonists” (Bioorg Med Chem Lett, 2004).

Assays:
[1] = target: T1, Sphingosine 1-phosphate receptor 4 (Homo sapiens, UniProt O95977); assay: In vitro binding affinity towards human Sphingosine 1-phosphate receptor 4 expressed in HEK293T cells was determined using [gamma-35S]-GTP as radioligand; format: cell-based, HEK-293T
T1 sequence (O95977 whole entry): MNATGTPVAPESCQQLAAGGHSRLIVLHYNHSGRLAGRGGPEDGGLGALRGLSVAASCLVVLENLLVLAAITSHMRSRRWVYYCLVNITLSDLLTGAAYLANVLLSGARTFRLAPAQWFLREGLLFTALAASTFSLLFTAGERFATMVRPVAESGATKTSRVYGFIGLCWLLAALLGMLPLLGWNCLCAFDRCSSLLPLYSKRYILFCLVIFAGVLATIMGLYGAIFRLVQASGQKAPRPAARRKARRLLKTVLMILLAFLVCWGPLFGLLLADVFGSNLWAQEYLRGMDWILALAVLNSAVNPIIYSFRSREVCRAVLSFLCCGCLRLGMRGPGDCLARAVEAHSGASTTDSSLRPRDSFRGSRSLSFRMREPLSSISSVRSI
Method in brief: (§1)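 Membranes (5 µg) from HEK293T cells expressing the relevant human S1P receptor plus G-protein, incubated in GTP-binding buffer (HEPES 50 mM, NaCl 100 mM, MgCl2 5 mM, pH 7.5) with 5 µg saponin, 10 µM GDP, 0.1 nM [γ-35S]GTP and test lipid. Incubation was 30 min at 30°C. Bound label was separated by GF/C filtration and scintillation counted. EC50 is the mean of three experiments.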

[2] = target: Sphingosine 1-phosphate receptor 2 (Homo sapiens, UniProt O95136); assay: In vitro binding affinity towards human Sphingosine 1-phosphate receptor 2 expressed in HEK293T cells was determined using [gamma-35S]-GTP as radioligand; na denotes not active; format: cell-based; settings: hek-293t; method in brief: as §1
[3] = target: T2, Sphingosine 1-phosphate receptor 3 (Homo sapiens, UniProt Q99500); assay: In vitro binding affinity towards human Sphingosine 1-phosphate receptor 3 expressed in HEK293T cells was determined using [gamma-35S]-GTP as radioligand; na denotes not active; format: cell-based; settings: hek-293t; method in brief: as §1
[4] = target: T3, Sphingosine 1-phosphate receptor 5 (Homo sapiens, UniProt Q9H228); assay: In vitro binding affinity towards human Sphingosine 1-phosphate receptor 5 expressed in HEK293T cells was determined using [gamma-35S]-GTP as radioligand; na denotes not active; format: cell-based; settings: hek-293t; method in brief: as §1
[5] = target: T4, Sphingosine 1-phosphate receptor 1 (Homo sapiens, UniProt P21453); assay: In vitro binding affinity towards human Sphingosine 1-phosphate receptor 1 expressed in HEK293T cells was determined using [gamma-35S]-GTP as radioligand; partial agonist; format: cell-based, HEK-293T; method in brief: as §1
[6] = target: T3, Sphingosine 1-phosphate receptor 5; assay: In vitro binding affinity towards human Sphingosine 1-phosphate receptor 5 expressed in HEK293T cells was determined using [gamma-35S]-GTP as radioligand; partial agonist; format: cell-based, HEK-293T; method in brief: as §1
[7] = target: T4, Sphingosine 1-phosphate receptor 1; assay: In vitro binding affinity towards human Sphingosine 1-phosphate receptor 1 expressed in HEK293T cells was determined using [gamma-35S]-GTP as radioligand; format: cell-based, HEK-293T
[8] = target: T2, Sphingosine 1-phosphate receptor 3; assay: In vitro binding affinity towards human Sphingosine 1-phosphate receptor 3 expressed in HEK293T cells was determined using [gamma-35S]-GTP as radioligand; format: cell-based, HEK-293T

T2 sequence (Q99500 whole entry): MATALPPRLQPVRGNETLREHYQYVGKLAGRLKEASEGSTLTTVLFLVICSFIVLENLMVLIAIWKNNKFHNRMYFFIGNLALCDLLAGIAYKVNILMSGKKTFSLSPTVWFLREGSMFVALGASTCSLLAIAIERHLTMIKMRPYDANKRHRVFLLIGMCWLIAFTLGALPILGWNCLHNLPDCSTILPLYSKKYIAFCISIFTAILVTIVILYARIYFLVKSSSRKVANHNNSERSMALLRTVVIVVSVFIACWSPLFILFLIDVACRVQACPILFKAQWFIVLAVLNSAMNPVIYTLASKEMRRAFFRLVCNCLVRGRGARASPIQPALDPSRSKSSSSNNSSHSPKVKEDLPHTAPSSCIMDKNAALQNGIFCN
T3 sequence (Q9H228 whole entry): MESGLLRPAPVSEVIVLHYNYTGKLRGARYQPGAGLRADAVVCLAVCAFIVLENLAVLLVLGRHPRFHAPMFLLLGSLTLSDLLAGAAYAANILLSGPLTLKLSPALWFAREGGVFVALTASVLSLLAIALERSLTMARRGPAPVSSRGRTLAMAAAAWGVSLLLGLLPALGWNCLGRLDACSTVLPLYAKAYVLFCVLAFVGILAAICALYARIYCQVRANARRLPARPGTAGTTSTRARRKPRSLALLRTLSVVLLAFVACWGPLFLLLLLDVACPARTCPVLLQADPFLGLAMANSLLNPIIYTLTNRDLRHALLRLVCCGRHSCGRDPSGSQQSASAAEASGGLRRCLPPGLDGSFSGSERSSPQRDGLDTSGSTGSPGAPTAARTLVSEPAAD
Sequence of Sphingosine 1-phosphate receptor 2 (O95136 whole entry): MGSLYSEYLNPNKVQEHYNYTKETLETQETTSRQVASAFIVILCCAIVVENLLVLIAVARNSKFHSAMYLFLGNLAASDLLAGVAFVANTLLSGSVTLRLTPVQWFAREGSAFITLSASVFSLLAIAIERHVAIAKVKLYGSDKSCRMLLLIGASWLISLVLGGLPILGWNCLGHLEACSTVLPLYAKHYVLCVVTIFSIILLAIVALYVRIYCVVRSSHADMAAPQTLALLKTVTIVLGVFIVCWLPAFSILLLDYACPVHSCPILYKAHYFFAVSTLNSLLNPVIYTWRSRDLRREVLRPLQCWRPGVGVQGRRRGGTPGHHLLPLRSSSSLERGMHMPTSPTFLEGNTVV
T4 sequence (P21453 whole entry): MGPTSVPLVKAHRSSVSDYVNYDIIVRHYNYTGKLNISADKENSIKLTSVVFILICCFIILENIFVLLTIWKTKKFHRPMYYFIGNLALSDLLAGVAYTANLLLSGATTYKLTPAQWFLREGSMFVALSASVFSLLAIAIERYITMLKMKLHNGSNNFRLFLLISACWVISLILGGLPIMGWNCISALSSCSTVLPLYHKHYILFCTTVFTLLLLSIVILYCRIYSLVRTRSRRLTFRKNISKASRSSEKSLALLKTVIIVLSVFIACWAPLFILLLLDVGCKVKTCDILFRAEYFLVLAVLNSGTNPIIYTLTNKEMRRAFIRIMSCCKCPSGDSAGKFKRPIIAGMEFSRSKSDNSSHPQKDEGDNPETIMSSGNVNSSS

EC50 [1] [nM] | EC50 [2] | EC50 [3] | EC50 [4] | EC50 [5] [nM] | EC50 [6] [nM] | SMILES | EC50 [7] [nM] | EC50 [8] [nM]
33000 | Not Active | Not Active | Not Active | 2900 | – | CCCCCCCCc1ccc2[nH]c([C@@H](N)[C@@H](C)O)nc2c1.O=C(O)C(F)(F)F | – | –
94 | Not Active | Not Active | – | 240 | 77 | CCCCCCCCc1ccc2[nH]c([C@@H](N)[C@@H](C)OP(=O)(O)O)nc2c1.O=C(O)C(F)(F)F | – | –
48 | Not Active | Not Active | – | 37 | 6.6 | CCCCCCCCc1ccc2[nH]c([C@@H](N)COP(=O)(O)O)nc2c1.COC(=O)C(F)(F)F | – | –
1600 | Not Active | Not Active | – | 330 | 390 | CCCCCCCCc1ccc2[nH]c([C@H](N)CO)nc2c1.O=C(O)C(F)(F)F | – | –
36 | Not Active | Not Active | – | 21 | 8.2 | CCCCCCCCc1ccc2[nH]c([C@H](N)COP(=O)(O)O)nc2c1.COC(=O)C(F)(F)F | – | –
4200 | Not Active | Not Active | – | 2100 | 2400 | CCCCCCCCc1ccc2[nH]c([C@@H](N)CO)nc2c1.O=C(O)C(F)(F)F | – | –
1200 | Not Active | Not Active | – | 1000 | 370 | CCCCCCCCc1ccc2[nH]c(C(C)(N)COP(=O)(O)O)nc2c1.O=C(O)C(F)(F)F (stereo not drawn) | – | –

SMILES | EC50 [1] [nM] | EC50 [2] | EC50 [3] | EC50 [4] | EC50 [5] [nM] | EC50 [6] [nM] | EC50 [7] [nM] | EC50 [8] [nM]
CCCCCCCCCCCCC/C=C/[C@@H](O)[C@@H](N)COP(=O)(O)O | 37 | – | – | – | – | – | 20 | 1.2
